Key:
[1] = target: T1, Adrenergic receptor alpha-1 (Rattus norvegicus, UniProt P15823+P23944+P43140); test: Compound was tested for the inhibition of [3H]prazosin binding alpha-1-adrenergic receptor of crude rat brain membrane.
T1 sequence (P15823 whole entry): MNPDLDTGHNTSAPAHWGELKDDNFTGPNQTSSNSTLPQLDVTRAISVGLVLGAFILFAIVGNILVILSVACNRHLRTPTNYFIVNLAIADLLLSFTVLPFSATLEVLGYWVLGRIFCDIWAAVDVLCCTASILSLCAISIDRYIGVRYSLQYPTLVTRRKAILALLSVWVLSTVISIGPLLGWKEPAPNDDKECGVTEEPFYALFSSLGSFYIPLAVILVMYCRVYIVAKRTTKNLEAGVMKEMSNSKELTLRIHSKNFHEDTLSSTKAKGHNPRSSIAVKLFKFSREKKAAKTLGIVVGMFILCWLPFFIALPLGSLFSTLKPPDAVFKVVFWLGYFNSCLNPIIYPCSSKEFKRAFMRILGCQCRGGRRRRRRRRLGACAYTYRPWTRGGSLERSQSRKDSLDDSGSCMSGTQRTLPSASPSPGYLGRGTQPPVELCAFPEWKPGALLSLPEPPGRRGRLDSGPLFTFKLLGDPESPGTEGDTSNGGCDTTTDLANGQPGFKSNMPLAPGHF
T1 sequence (P23944 whole entry): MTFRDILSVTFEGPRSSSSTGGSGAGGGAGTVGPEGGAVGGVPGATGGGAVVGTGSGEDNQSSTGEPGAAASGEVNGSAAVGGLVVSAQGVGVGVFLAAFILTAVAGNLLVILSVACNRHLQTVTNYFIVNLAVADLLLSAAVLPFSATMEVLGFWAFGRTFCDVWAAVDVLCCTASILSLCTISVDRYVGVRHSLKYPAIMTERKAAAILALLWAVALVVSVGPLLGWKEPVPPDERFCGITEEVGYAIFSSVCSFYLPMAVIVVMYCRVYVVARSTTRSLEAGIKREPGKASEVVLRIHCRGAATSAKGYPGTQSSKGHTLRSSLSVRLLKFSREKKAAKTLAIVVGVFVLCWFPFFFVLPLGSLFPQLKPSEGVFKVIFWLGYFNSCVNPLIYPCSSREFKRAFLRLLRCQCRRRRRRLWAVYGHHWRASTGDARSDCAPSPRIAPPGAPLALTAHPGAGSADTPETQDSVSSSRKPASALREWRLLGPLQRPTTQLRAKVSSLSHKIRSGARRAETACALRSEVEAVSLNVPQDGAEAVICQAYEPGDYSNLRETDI
T1 sequence (P43140 whole entry): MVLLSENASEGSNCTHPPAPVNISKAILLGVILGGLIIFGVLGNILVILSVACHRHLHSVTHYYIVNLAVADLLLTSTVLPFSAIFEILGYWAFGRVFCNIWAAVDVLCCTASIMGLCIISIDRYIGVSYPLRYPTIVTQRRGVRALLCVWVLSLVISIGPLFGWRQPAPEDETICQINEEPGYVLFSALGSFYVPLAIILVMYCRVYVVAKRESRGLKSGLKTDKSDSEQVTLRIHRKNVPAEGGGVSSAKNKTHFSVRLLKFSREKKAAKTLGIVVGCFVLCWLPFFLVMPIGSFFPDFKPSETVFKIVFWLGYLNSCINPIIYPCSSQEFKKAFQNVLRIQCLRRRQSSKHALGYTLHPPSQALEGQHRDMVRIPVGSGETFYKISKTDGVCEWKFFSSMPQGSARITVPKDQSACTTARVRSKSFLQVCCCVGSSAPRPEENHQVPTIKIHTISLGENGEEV

Rattus norvegicus [2] = test: Heart rate of compound was measured in anesthetized rats at 60 min.; assay type: functional
Procedure, shortened: (§1)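 Female Sprague-Dawley rats (200–300 g), anesthetized iv with α-chloralose (40 mg/kg), urethane (40 mg/kg) and pentobarbital (15 mg/kg). Carotid artery catheter for blood pressure and heart rate, jugular vein for drugs. Test agent given at 1.0 mg/kg iv in 0.1 M citric acid (1 mg/mL). Pressor responses to iv norepinephrine 0.1 μg/kg, phenylephrine 2.5 μg/kg and angiotensin I 0.1 μg/kg were taken before and 15, 30, 45 and 60 min after dosing. Mean ± SEM.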

Rattus norvegicus [3] = test: Mean arterial pressure of compound was measured in anesthetized rats at 0 min.; assay type: functional, Artery; procedure, shortened: as §1
Rattus norvegicus [4] = test: Mean arterial pressure of compound was measured in anesthetized rats at 60 min; assay type: functional, Artery; procedure, shortened: as §1
Rattus norvegicus [5] = test: Delta BP refers to oral hypotensive activity of compound which is evaluated at 4 hr and 24 hr in restrained, normotensive conscious rats at a dose of 5 mg/kg; -9/-3; assay type: functional
Procedure, shortened: (§2)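 Female Sprague-Dawley rats, normotensive, restrained in a towel. Blood pressure was read directly via chronic indwelling aortic cannulas exteriorized at the nape, before and 4 and 24 h after an oral dose suspended in carboxymethylcellulose (10 mL/kg). Values from two animals were averaged at each time; a mean change of at least 5 mmHg was taken as significant (p < 0.05).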

Rattus norvegicus [6] = test: Delta BP refers to oral hypotensive activity of compound which is evaluated at 4 hr and 24 hr in restrained, normotensive conscious rats at a dose of 15 mg/kg; -20/-18; assay type: functional; procedure, shortened: as §2
Rattus norvegicus [7] = test: Pressor effects of intravenous norepinephrine (0.1 ug/kg) was measured in anesthetized rats at 0 min.; assay type: functional; procedure, shortened: as §1
Rattus norvegicus [8] = test: Pressor effects of intravenous phenylephrine (2.5 ug/kg) was measured in anesthetized rats at 60 min.; assay type: functional
Procedure, shortened: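 Female Sprague–Dawley rats (200–300 g) anesthetized iv with α-chloralose 40 mg/kg, urethane 40 mg/kg and pentobarbital 15 mg/kg. Carotid artery catheterized for blood pressure, jugular vein for drugs. Pressor response to iv phenylephrine 2.5 µg/kg measured before and 15, 30, 45, 60 min after 1.0 mg/kg iv test drug dissolved in 0.1 M citric acid (1 mg/mL). Mean ± SEM.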

Rattus norvegicus [9] = test: Pressor effects of intravenous phenylephrine (2.5 ug/kg) was measured in anesthetized rats at 0 min.; assay type: functional; procedure, shortened: as §1

Structure (SMILES): COc1cc2c(cc1OC)C(CCN1CCN(c3ccc(F)cc3)CC1)OCC2 (centres undefined)
- Ki [1]: 4 nM
- HR (Rattus norvegicus [2]): 426 beats min-1
- MAP (Rattus norvegicus [3]): 105 mmHg
- MAP (Rattus norvegicus [4]): 87 mmHg
- Delta blood pressure (Rattus norvegicus [5]): -9 mmHg
- Delta blood pressure (Rattus norvegicus [6]): -20 mmHg
- Pressor response (Rattus norvegicus [7]): 19 mmHg
- Pressor response (Rattus norvegicus [8]): 16 mmHg
- Pressor response (Rattus norvegicus [9]): 48 mmHg
